Source: ChEMBL document CHEMBL1122912, “Synthesis and antitumor activity of structural analogues of the anticancer benzophenanthridine alkaloid fagaronine chloride” (1985)

Tests used:
[1] = test system: Mus musculus; experiment: Compound was evaluated for the anticancer activity against P388 lymphocytic leukemia in vivo in mouse at a dosage of 50 mg/kg. The survivals were reported.; type: functional
[2] = test system: Mus musculus; experiment: Compound was evaluated for the anticancer activity against P388 lymphocytic leukemia in vivo in mouse at a dosage of 50 mg/kg and the weight difference was measured.; type: functional
[3] = test system: Mus musculus; experiment: Compound was evaluated for the anticancer activity against P388 lymphocytic leukemia in vivo in mouse at a dosage of 200 mg/kg and percent treated/control was reported; type: functional
[4] = Compound was evaluated for its cytotoxic activity in vitro KB cell culture system derived from human epidermoid carcinoma; type: functional; settings: read-out: ED50 (the source's name)
[5] = test system: Mus musculus; experiment: Compound was evaluated for the anticancer activity against P388 lymphocytic leukemia in vivo in mouse at a dosage of 25 mg/kg. The survivals were reported.; type: functional
[6] = test system: Mus musculus; experiment: Compound was evaluated for the anticancer activity against P388 lymphocytic leukemia in vivo in mouse at a dosage of 200 mg/kg and the weight difference was measured.; type: functional
[7] = test system: Mus musculus; experiment: Compound was evaluated for the anticancer activity against P388 lymphocytic leukemia in vivo in mouse at a dosage of 100 mg/kg and the weight difference was measured.; type: functional
[8] = test system: Mus musculus; experiment: Compound was evaluated for the anticancer activity against P388 lymphocytic leukemia in vivo in mouse at a dosage of 100 mg/kg; type: functional
[9] = test system: Mus musculus; experiment: Compound was evaluated for the anticancer activity against P388 lymphocytic leukemia in vivo in mouse at a dosage of 200 mg/kg, survivals were reported.; type: functional
[10] = test system: Mus musculus; experiment: Compound was evaluated for the anticancer activity against P388 lymphocytic leukemia in vivo in mouse at a dosage of 100 mg/kg and percent treated/control was reported; type: functional
[11] = test system: Mus musculus; experiment: Compound was evaluated for the anticancer activity against P388 lymphocytic leukemia in vivo in mouse at a dosage of 25 mg/kg and percent treated/control was reported; type: functional
[12] = test system: Mus musculus; experiment: Compound was evaluated for the anticancer activity against P388 lymphocytic leukemia in vivo in mouse at a dosage of 25 mg/kg and the weight difference was measured.; type: functional
[13] = test system: Mus musculus; experiment: Compound was evaluated for the anticancer activity against P388 lymphocytic leukemia in vivo in mouse at a dosage of 50 mg/kg and percent treated/control was reported; type: functional
[14] = Compound was evaluated for its cytotoxic activity in vitro KB cell culture system; type: functional; settings: Homo sapiens, read-out: ED50 (the source's name)
How it was run: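 Cytotoxicity was measured in cultured KB human cancer cells and reported as ED50 values.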

[15] = test system: Mus musculus; experiment: Compound was evaluated for the anticancer activity against P388 lymphocytic leukemia in vivo in mouse at a dosage of 12.5 mg/kg and percent treated/control was reported; type: functional
[16] = test system: Mus musculus; experiment: Compound was evaluated for the anticancer activity against P388 lymphocytic leukemia in vivo in mouse at a dosage of 50 mg/kg, survivals were reported.; type: functional
[17] = test system: Mus musculus; experiment: Compound was evaluated for the anticancer activity against P388 lymphocytic leukemia in vivo in mouse at a dosage of 12.5 mg/kg and the weight difference was measured.; type: functional
[18] = test system: Mus musculus; experiment: Compound was evaluated for the anticancer activity against P388 lymphocytic leukemia in vivo in mouse at a dosage of 12.5 mg/kg. The survivals were reported.; type: functional
[19] = test system: Mus musculus; experiment: Compound was evaluated for the anticancer activity against P388 lymphocytic leukemia in vivo in mouse at a dosage of 400 mg/kg and percent treated/control was reported; type: functional
[20] = test system: Mus musculus; experiment: Compound was evaluated for the anticancer activity against P388 lymphocytic leukemia in vivo in mouse at a dosage of 400 mg/kg. The survivals were reported.; type: functional
[21] = test system: Mus musculus; experiment: Compound was evaluated for the anticancer activity against P388 lymphocytic leukemia in vivo in mouse at a dosage of 200 mg/kg. The survivals were reported.; type: functional
[22] = test system: Mus musculus; experiment: Compound was evaluated for the anticancer activity against P388 lymphocytic leukemia in vivo in mouse at a dosage of 100 mg/kg. The survivals were reported.; type: functional
[23] = test system: Mus musculus; experiment: Compound was evaluated for the anticancer activity against P388 lymphocytic leukemia in vivo in mouse at a dosage of 400 mg/kg and the weight difference was measured.; type: functional
[24] = test system: Mus musculus; experiment: Compound was evaluated for the anticancer activity against M5076 sarcoma in vivo in mouse at a dosage of 100 mg/kg, survivals were reported; type: functional
[25] = test system: Mus musculus; experiment: Compound was evaluated for the anticancer activity against M5076 sarcoma in vivo in mouse at a dosage of 6.25 mg/kg and the weight difference was measured.; type: functional
[26] = test system: Mus musculus; experiment: Compound was evaluated for the anticancer activity against M5076 sarcoma in vivo in mouse at a dosage of 12.5 mg/kg, survivals were reported.; type: functional
[27] = test system: Mus musculus; experiment: Compound was evaluated for the anticancer activity against M5076 sarcoma in vivo in mouse at a dosage of 100 mg/kg and percent treated/control was reported; type: functional
[28] = test system: Mus musculus; experiment: Compound was evaluated for the anticancer activity against M5076 sarcoma in vivo in mouse at a dosage of 12.5 mg/kg and percent treated/control was reported; type: functional
[29] = test system: Mus musculus; experiment: Compound was evaluated for the anticancer activity against M5076 sarcoma in vivo in mouse at a dosage of 12.5 mg/kg; type: functional
[30] = test system: Mus musculus; experiment: Compound was evaluated for the anticancer activity against M5076 sarcoma in vivo in mouse at a dosage of 6.25 mg/kg, survivals were reported.; type: functional
[31] = test system: Mus musculus; experiment: Compound was evaluated for the anticancer activity against M5076 sarcoma in vivo in mouse at a dosage of 50 mg/kg and percent treated/control was reported; type: functional
[32] = test system: Mus musculus; experiment: Compound was evaluated for the anticancer activity against M5076 sarcoma in vivo in mouse at a dosage of 200 mg/kg and the weight difference was measured.; type: functional
[33] = test system: Mus musculus; experiment: Compound was evaluated for the anticancer activity against M5076 sarcoma in vivo in mouse at a dosage of 50 mg/kg, survivals were reported.; type: functional
[34] = test system: Mus musculus; experiment: Compound was evaluated for the anticancer activity against M5076 sarcoma in vivo in mouse at a dosage of 25 mg/kg, survivals were reported.; type: functional
[35] = test system: Mus musculus; experiment: Compound was evaluated for the anticancer activity against M5076 sarcoma in vivo in mouse at a dosage of 50 mg/kg and the weight difference was measured.; type: functional
[36] = test system: Mus musculus; experiment: Compound was evaluated for the anticancer activity against M5076 sarcoma in mouse at a dosage of 400 mg/kg, survivals were reported; type: functional
[37] = test system: Mus musculus; experiment: Compound was evaluated for the anticancer activity against M5076 sarcoma in vivo in mouse at a dosage of 25 mg/kg and percent treated/control was reported; type: functional
[38] = test system: Mus musculus; experiment: Compound was evaluated for the anticancer activity against M5076 sarcoma in vivo in mouse at a dosage of 100 mg/kg and the weight difference was measured.; type: functional
[39] = test system: Mus musculus; experiment: Compound was evaluated for the anticancer activity against M5076 sarcoma in vivo in mouse at a dosage of 200 mg/kg, survivals were reported; type: functional
[40] = test system: Mus musculus; experiment: Compound was evaluated for the anticancer activity against M5076 sarcoma in vivo in mouse at a dosage of 6.25 mg/kg and percent treated/control was reported; type: functional
[41] = test system: Mus musculus; experiment: Compound was evaluated for the anticancer activity against M5076 sarcoma in vivo in mouse at a dosage of 25 mg/kg and the weight difference was measured.; type: functional
[42] = test system: L1210; experiment: Activity against L1210 was reported.; type: functional, Mus musculus

Q: With COc1cc2c[n+](C)c3c(c2cc1OC)Cc1cc(OS(C)(=O)=O)c(OC)cc1-3.[Cl-] as the compound, how does the Survival [1] read?
A: 6

Q: And the Weight difference [2]?
A: -0.6

Q: And the T/C [3]?
A: 145%

Q: What about the EC50 [4] of the same compound?
A: 0.01 µg/mL

Q: And the Survival [5]?
A: 6

Q: And the Weight difference [6]?
A: -3.6

Q: What about the Weight difference [7] of the same compound?
A: -2.1

Q: And the Survival [8]?
A: 6

Q: What about the Survival [9] of the same compound?
A: 5

Q: And the T/C [10]?
A: 137%

Q: And the T/C [11]?
A: 128%

Q: What about the Weight difference [12] of the same compound?
A: -1.3

Q: And the T/C [13]?
A: 136%

Q: For COc1cc2c[n+](C)c3c(c2cc1OC)Cc1c-3ccc(OS(C)(=O)=O)c1OC.[Cl-], which EC50 [4] is on record?
A: 0.1 µg/mL

Q: For COc1cc2cc(-c3ccc4c(c3)OCO4)[n+](C)cc2cc1OC.[Cl-], which EC50 [14] is on record?
A: 0.005 µg/mL

Q: With COc1cc2cc(-c3ccc(OC(C)C)c(OC)c3)[n+](C)cc2cc1OC.[Cl-] as the compound, how does the EC50 [4] read?
A: > 100 µg/mL

Q: What does the source list for COc1cc2c(cc1O)Cc1c-2[n+](C)cc2cc(OC)c(OC)cc12.[Cl-]?
A: Weight difference [2]: -0.4; EC50 [4]: 0.03 µg/mL; Survival [5]: 6; T/C [15]: 130%; Survival [16]: 6; Weight difference [17]: 0.1; Survival [18]: 5; T/C [11]: 138%; Weight difference [12]: -0.1; T/C [13]: 149%

Q: Which T/C [3] does the source give for COc1cc2c[n+](C)c3c(c2cc1OC)Cc1c-3ccc(O)c1OC.[Cl-] here?
A: 134%

Q: And the EC50 [4]?
A: 0.4 µg/mL

Q: What about the Weight change [6] of the same compound?
A: -0.2

Q: And the Weight change [7]?
A: 0.2

Q: What about the T/C [19] of the same compound?
A: 137%

Q: What about the Survival [20] of the same compound?
A: 6

Q: And the Survival [21]?
A: 6

Q: And the Survival [22]?
A: 6

Q: What about the T/C [10] of the same compound?
A: 116%

Q: What about the Weight change [23] of the same compound?
A: -1.5

Q: Which Survival [24] does the source give for COc1cc2c[n+](C)c3c(c2cc1OC)Cc1cc2c(cc1-3)OCO2.[Cl-] here?
A: 9

Q: And the Weight difference [25]?
A: -0.8

Q: And the Survival [26]?
A: 10

Q: And the T/C [27]?
A: 137%

Q: What about the T/C [28] of the same compound?
A: 109%

Q: What about the Weight difference [29] of the same compound?
A: -0.2

Q: And the Survival [30]?
A: 10

Q: What about the T/C [31] of the same compound?
A: 107%

Q: And the Weight difference [32]?
A: -7.2

Q: And the Survival [33]?
A: 9

Q: And the Survival [34]?
A: 10

Q: And the Weight difference [35]?
A: -2

Q: What about the Survival [36] of the same compound?
A: 0

Q: And the T/C [37]?
A: 113%

Q: What about the Weight difference [38] of the same compound?
A: -4.4

Q: And the Survival [39]?
A: 6

Q: What about the T/C [40] of the same compound?
A: 115%

Q: And the Weight difference [41]?
A: -0.3

Q: For COc1cc2c[n+](C)c3c4cc5c(cc4ccc3c2cc1OC)OCO5.[Cl-] [NITIDINE CHLORIDE], which T/C [42] is on record?
A: 136
